Measurements from ChEMBL document CHEMBL4028882, “Thiazolino 2-Pyridone Amide Isosteres As Inhibitors of Chlamydia trachomatis Infectivity” (J Med Chem, 2017).
Activity calls are given as the source filed them. The calls are words filed in the database; no cut-off is given here.

Assays:
Chlamydia trachomatis [1] = test: Antimicrobial activity against Chlamydia trachomatis serovar LGV-L2 454/Bu infected in human HeLa229 cells assessed as concentration required to reduce reinfection levels by >= 95% measured 44 to 48 hrs post infection by DAPI staining-based assay; format: functional
In short: (§1)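 HeLa cells were infected with C. trachomatis LGV-L2 and treated with compound. After 48 h the cells were lysed and the recovered bacteria used to infect fresh HeLa cells. Reinfection was quantified as new inclusion forming units versus cells infected with untreated bacteria. The concentration giving 95% reduction (Reinfect95) was determined from fixed concentrations of 2.5, 1.0, 0.5 and 0.25 μM.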

[2] = Cytotoxicity against human HeLa229 cells assessed as cell viability at 10 uM after 44 to 48 hrs by resazurin-based fluorometry relative to control; set-up: species or system HeLa 229; settings: read-out: Activity
In short: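 HeLa host cell viability was measured with compound at 10 μM in a resazurin assay, run to exclude host toxicity as the cause of anti-infective activity.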

Salmonella typhimurium [3] = test: Mutagenicity in Salmonella typhimurium TA98/TA100 assessed as revertant colonies/plate in absence of rat liver S9 fraction at 10 ug/spot after 2 to 3 days by Ames test; format: toxicity; settings: salmonella enterica subsp. enterica serovar typhimurium
In short: (§2)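 Mutagenicity was screened by the spot-based Ames test procedure, with compound applied at 10 μg/spot.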

Salmonella typhimurium [4] = test: Mutagenicity in Salmonella typhimurium TA98/TA100 assessed as revertant colonies/plate in presence of rat liver S9 fraction at 10 ug/spot after 2 to 3 days by Ames test; format: toxicity; settings: salmonella enterica subsp. enterica serovar typhimurium; in short: as §2
Salmonella typhimurium [5] = test: Mutagenicity in Salmonella typhimurium TA1535/TA1538 assessed as revertant colonies/plate in presence of rat liver S9 fraction at 10 ug/spot after 2 to 3 days by Ames test; format: toxicity; settings: salmonella enterica subsp. enterica serovar typhimurium; in short: as §2
Salmonella typhimurium [6] = test: Mutagenicity in Salmonella typhimurium TA1535/TA1538 assessed as revertant colonies/plate in absense of rat liver S9 fraction at 10 ug/spot after 2 to 3 days by Ames test; format: toxicity; settings: salmonella enterica subsp. enterica serovar typhimurium; in short: as §2
Chlamydia trachomatis [7] = test: Antimicrobial activity against Chlamydia trachomatis serovar LGV-L2 454/Bu infected in human HeLa229 cells assessed as reduction in reinfection levels measured 44 to 48 hrs post infection by DAPI staining-based assay; format: functional, cell-based; settings: HeLa 229; in short: as §1
Chlamydia trachomatis [8] = test: Antimicrobial activity against Chlamydia trachomatis serovar D UW-3 infected in human HeLa229 cells assessed as reduction in reinfection levels measured 44 to 48 hrs post infection by DAPI staining-based assay; format: functional, cell-based; settings: serovar D UW-3, HeLa 229
Escherichia coli = test: Growth inhibition of Escherichia coli CCUG 17620 at 10 ug/ml after 24 hrs by disk diffusion method
In short: (§3)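 Disk diffusion assay of vaginal flora species (S. aureus, E. coli, L. jensenii, S. agalactiae) and the fungus C. albicans, with compound tested at 10 μg/mL.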

Staphylococcus aureus = test: Growth inhibition of Staphylococcus aureus CCUG 1800 at 10 ug/ml after 24 hrs by disk diffusion method; in short: as §3
Lactobacillus jensenii = test: Growth inhibition of Lactobacillus jensenii CCUG 33572 at 10 ug/ml after 24 hrs by disk diffusion method; in short: as §3
Streptococcus agalactiae = test: Growth inhibition of Streptococcus agalactiae CCUG 4208 at 10 ug/ml after 24 hrs by disk diffusion method; in short: as §3
Candida albicans = test: Growth inhibition of Candida albicans at 10 ug/ml after 24 hrs by disk diffusion method; in short: as §3
Chlamydia trachomatis [9] = test: Antimicrobial activity against Chlamydia trachomatis serovar LGV-L2 454/Bu infected in human HeLa229 cells at 1 uM compound treated during 48 hrs of infection by DAPI staining-based assay; format: functional, cell-based
In short: (§4)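 Time-of-addition format of the LGV-L2 HeLa infection/reinfection assay. Compound was present during the first 24 h, the second 24 h, or throughout the 48 h infection. Infectivity was then scored against untreated controls.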

Chlamydia trachomatis [10] = test: Antimicrobial activity against Chlamydia trachomatis serovar LGV-L2 454/Bu infected in human HeLa229 cells at 1 uM compound treated during first 24 hrs of infection by DAPI staining-based assay; format: functional, cell-based; in short: as §4
Chlamydia trachomatis [11] = test: Antimicrobial activity against Chlamydia trachomatis serovar LGV-L2 454/Bu expressing mCherry infected in human HeLa cells assessed as reduction in accumulation of BODIPY 22 in bacterial inclusions at 0.5 uM incubated for 48 hrs by BODIPY 22-based confocal microscopy

## O=c1cc(Cc2cccc3ccccc23)c(C2CC2)c2n1C(c1nc(-c3ccccc3)c[nH]1)CS2 (configuration not stated)
Chlamydia trachomatis [1]
  Activity: 2.5 µM
[2]
  viability at 10 µM: 106%

## O=c1cc(Cc2cccc3ccccc23)c(C2CC2)c2n1C(c1nnc(-c3ccccc3)o1)CS2 (configuration not stated)
Chlamydia trachomatis [1]
  Activity: 1 µM
[2]
  viability at 10 µM: 103%

## Nc1c(Cc2cccc3ccccc23)c(C2CC2)c2n(c1=O)C(C(=O)Nc1ccccc1)CS2 (configuration not stated)
Salmonella typhimurium [3]
  Activity: Non-Toxic
Salmonella typhimurium [4]
  Activity: Non-Toxic
Salmonella typhimurium [5]
  Activity: Non-Toxic
Salmonella typhimurium [6]
  Activity: Non-Toxic

## O=C(NS(=O)(=O)c1ccccc1)C1CSc2c(C3CC3)c(Cc3cccc4ccccc34)cc(=O)n21 (configuration not stated)
Chlamydia trachomatis [1]
  Activity: >2.5 µM
[2]
  viability at 10 µM: 105%

## Nc1c(Cc2cccc3ccccc23)c(C2CC2)c2n(c1=O)C(c1nc(-c3ccccc3)n[nH]1)CS2 (configuration not stated)
Chlamydia trachomatis [1]
  Activity: 0.25 µM
[2]
  viability at 10 µM: 100%

## O=c1cc(Cc2cccc3ccccc23)c(C2CC2)c2n1C(n1cc(-c3ccccc3)nn1)CS2 (configuration not stated)
Salmonella typhimurium [3]
  Activity: Non-Toxic
Chlamydia trachomatis [1]
  Activity: 0.25 µM
[2]
  viability at 10 µM: 96%
Chlamydia trachomatis [7]
  EC50: 18 nM
Chlamydia trachomatis [8]
  EC50: 37 nM
Salmonella typhimurium [4]
  Activity: Non-Toxic
Salmonella typhimurium [5]
  Activity: Non-Toxic
Salmonella typhimurium [6]
  Activity: Non-Toxic
Escherichia coli
  growth inhibition (GI): Non-Toxic
Staphylococcus aureus
  growth inhibition (GI): Non-Toxic
Lactobacillus jensenii
  growth inhibition (GI): Non-Toxic
Streptococcus agalactiae
  growth inhibition (GI): Non-Toxic
Candida albicans
  growth inhibition (GI): Non-Toxic
Chlamydia trachomatis [9]
  Activity: Active
Chlamydia trachomatis [10]
  Activity: inactive
Chlamydia trachomatis [11]
  Activity: Active

## O=C(CNC(=O)C1CSc2c(C3CC3)c(Cc3cccc4ccccc34)cc(=O)n21)c1ccccc1 (configuration not stated)
Chlamydia trachomatis [1]
  Activity: 2.5 µM
[2]
  viability at 10 µM: 107%

## O=c1cc(Cc2cccc3ccccc23)c(C2CC2)c2n1C(c1nc(-c3ccccc3)n[nH]1)CS2 (configuration not stated)
Chlamydia trachomatis [1]
  Activity: 0.5 µM
[2]
  viability at 10 µM: 98%

## CC(C)(C)OC(=O)NC1CSc2c(C3CC3)c(Cc3cccc4ccccc34)cc(=O)n21 (configuration not stated)
Chlamydia trachomatis [1]
  Activity: >2.5 µM
[2]
  viability at 10 µM: 105%

## O=C(NC1CSc2c(C3CC3)c(Cc3cccc4ccccc34)cc(=O)n21)c1ccccc1 (configuration not stated)
Chlamydia trachomatis [1]
  Activity: 2.5 µM
[2]
  viability at 10 µM: 114%

## Cc1cccc(-c2n[nH]c(C3CSc4c(C5CC5)c(Cc5cccc6ccccc56)cc(=O)n43)n2)c1 (configuration not stated)
Chlamydia trachomatis [1]
  Activity: 0.5 µM
[2]
  viability at 10 µM: 95%

## O=c1cc(Cc2cccc3ccccc23)c(C2CC2)c2n1C(c1ncc(-c3ccccc3)s1)CS2 (configuration not stated)
Chlamydia trachomatis [1]
  Activity: >2.5 µM
[2]
  viability at 10 µM: 97%

## O=c1cc(Cc2cccc3ccccc23)c(C2CC2)c2n1C(c1nc(-c3ccccc3)co1)CS2 (configuration not stated)
Chlamydia trachomatis [1]
  Activity: 2.5 µM
[2]
  viability at 10 µM: 83%

## O=c1cc(Cc2cccc3ccccc23)c(C2CC2)c2n1C(NS(=O)(=O)c1ccccc1)CS2 (configuration not stated)
Chlamydia trachomatis [1]
  Activity: >2.5 µM
[2]
  viability at 10 µM: 114%

## O=c1cc(Cc2cccc3ccccc23)c(C2CC2)c2n1C(c1nc(-c3ccccc3)no1)CS2 (configuration not stated)
Chlamydia trachomatis [1]
  Activity: >2.5 µM
[2]
  viability at 10 µM: 99%

## Nc1c(Cc2cccc3ccccc23)c(C2CC2)c2n(c1=O)C(n1cc(-c3ccccc3)nn1)CS2 (configuration not stated)
Salmonella typhimurium [3]
  Activity: Non-Toxic
Chlamydia trachomatis [1]
  Activity: 0.25 µM
[2]
  viability at 10 µM: 105%
Chlamydia trachomatis [7]
  EC50: 13 nM
Chlamydia trachomatis [8]
  EC50: 35 nM
Salmonella typhimurium [4]
  Activity: Non-Toxic
Salmonella typhimurium [5]
  Activity: Non-Toxic
Salmonella typhimurium [6]
  Activity: Non-Toxic
Escherichia coli
  growth inhibition (GI): Non-Toxic
Staphylococcus aureus
  growth inhibition (GI): Non-Toxic
Lactobacillus jensenii
  growth inhibition (GI): Non-Toxic
Streptococcus agalactiae
  growth inhibition (GI): Non-Toxic
Candida albicans
  growth inhibition (GI): Non-Toxic
Chlamydia trachomatis [9]
  Activity: Active
Chlamydia trachomatis [10]
  Activity: inactive
Chlamydia trachomatis [11]
  Activity: Active
